Results published in ChEMBL document CHEMBL2440008, “Identification of 2-aminooxazole amides as acyl-CoA: diacylglycerol acyltransferase 1 (DGAT1) inhibitors through scaffold hopping strategy” (Bioorg Med Chem Lett, 2013).
Converted amounts (≈) assume the structure as drawn. Values belong to the compound of their own block, whether it stands above or below them.

Legend:
[1] = system: Mus musculus; experiment: Antidyslipidemic activity in C57BL/6J mouse postprandial triglyceridemia model assessed as reduction in plasma triglyceride level at 10 mg/kg, po treated 15 mins prior to corn oil-challenge measured after 2 hrs by colorimetric method relative to control; type: functional; set-up: scale not given: the % may be the effect or the level left
Outline: (§1)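 Male C57BL/6J mice fasted overnight; oral dose in 20% hydroxypropyl-b-cyclodextrin vehicle (vehicle alone for controls) 15 min before 0.25 mL corn oil challenge at time 0. Terminal blood taken by heart puncture under anesthesia at 2 h; plasma triglycerides measured colorimetrically by enzymatic TG reagent with absorbance read on a microplate reader, compared with vehicle-treated controls.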

[2] = biological target: T1, Diacylglycerol O-acyltransferase 1 (Mus musculus, UniProt Q9Z2A7); experiment: Inhibition of mouse DGAT-1
T1 sequence (Q9Z2A7 whole entry): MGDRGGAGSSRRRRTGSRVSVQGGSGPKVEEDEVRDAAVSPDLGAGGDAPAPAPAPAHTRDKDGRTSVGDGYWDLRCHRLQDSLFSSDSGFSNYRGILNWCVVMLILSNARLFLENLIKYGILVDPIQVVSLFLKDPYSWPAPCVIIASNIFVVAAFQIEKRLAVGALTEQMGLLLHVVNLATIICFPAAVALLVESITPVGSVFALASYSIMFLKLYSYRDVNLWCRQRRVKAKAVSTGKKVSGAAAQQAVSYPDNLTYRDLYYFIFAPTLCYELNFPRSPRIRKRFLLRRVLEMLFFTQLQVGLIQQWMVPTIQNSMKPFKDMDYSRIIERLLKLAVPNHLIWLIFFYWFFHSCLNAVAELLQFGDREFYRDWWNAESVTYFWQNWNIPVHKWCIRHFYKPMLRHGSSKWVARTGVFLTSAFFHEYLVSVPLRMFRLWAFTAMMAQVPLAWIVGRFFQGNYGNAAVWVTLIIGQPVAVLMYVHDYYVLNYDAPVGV

[3] = biological target: T2, Cytochrome P450 3A4 (Homo sapiens, UniProt P08684); experiment: Inhibition of CYP3A4 (unknown origin) coincubated with substrate; type: ADME
[4] = biological target: T3, Cytochrome P450 2D6 (Homo sapiens, UniProt P10635); experiment: Inhibition of CYP2D6 (unknown origin) coincubated with substrate
Target sequence in this assay (P10635 whole entry, looked up): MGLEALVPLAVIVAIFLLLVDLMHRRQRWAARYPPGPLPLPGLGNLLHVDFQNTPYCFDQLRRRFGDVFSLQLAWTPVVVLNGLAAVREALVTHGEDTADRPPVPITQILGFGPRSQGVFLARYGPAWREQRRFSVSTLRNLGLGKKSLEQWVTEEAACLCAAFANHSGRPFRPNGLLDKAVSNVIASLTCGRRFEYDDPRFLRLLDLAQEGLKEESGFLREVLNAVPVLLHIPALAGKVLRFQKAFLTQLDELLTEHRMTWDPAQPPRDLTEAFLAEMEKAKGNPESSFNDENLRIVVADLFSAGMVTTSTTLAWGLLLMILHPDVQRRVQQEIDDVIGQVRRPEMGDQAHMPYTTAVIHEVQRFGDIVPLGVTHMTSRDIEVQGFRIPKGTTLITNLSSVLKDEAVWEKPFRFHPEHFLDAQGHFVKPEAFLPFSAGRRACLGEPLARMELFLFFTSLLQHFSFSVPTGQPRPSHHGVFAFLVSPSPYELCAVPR

[5] = Plasma protein binding (unknown origin); type: ADME, cell-free; conditions: read-out: PPB (converted)
[6] = biological target: T3, Cytochrome P450 2D6; experiment: Inhibition of CYP2D6 (unknown origin) preincubated prior to substrate addition; type: ADME
Target sequence in this assay (P10635 whole entry): as the sequence (P10635 whole entry, looked up) above

[7] = biological target: T4, Cytochrome P450 2C9 (Homo sapiens, UniProt P11712); experiment: Inhibition of CYP2C9 (unknown origin) preincubated prior to substrate addition; type: ADME
[8] = AUC in po dosed rat; type: ADME, organism-based; conditions: plasma
[9] = biological target: T2, Cytochrome P450 3A4; experiment: Inhibition of CYP3A4 (unknown origin) preincubated prior to substrate addition; type: ADME
[10] = biological target: T4, Cytochrome P450 2C9; experiment: Inhibition of CYP2C9 (unknown origin) coincubated with substrate; type: ADME
[11] = biological target: hERG (Homo sapiens, UniProt Q12809); experiment: Inhibition of human ERG at 10 uM relative to control
[12] = Solubility of the compound; type: physicochemical
[13] = Clearance in human hepatocytes measured per 10^6 cells; type: ADME, cell-based, Hepatocyte; conditions: read-out: CLH
[14] = system: Mus musculus; experiment: Antidyslipidemic activity in C57BL/6J mouse postprandial triglyceridemia model assessed as reduction in plasma triglyceride level at 3 mg/kg, po treated 15 mins prior to corn oil-challenge measured after 2 hrs by colorimetric method relative to control; type: functional; set-up: scale not given: the % may be the effect or the level left; outline: as §1

T2 sequence (P08684 whole entry): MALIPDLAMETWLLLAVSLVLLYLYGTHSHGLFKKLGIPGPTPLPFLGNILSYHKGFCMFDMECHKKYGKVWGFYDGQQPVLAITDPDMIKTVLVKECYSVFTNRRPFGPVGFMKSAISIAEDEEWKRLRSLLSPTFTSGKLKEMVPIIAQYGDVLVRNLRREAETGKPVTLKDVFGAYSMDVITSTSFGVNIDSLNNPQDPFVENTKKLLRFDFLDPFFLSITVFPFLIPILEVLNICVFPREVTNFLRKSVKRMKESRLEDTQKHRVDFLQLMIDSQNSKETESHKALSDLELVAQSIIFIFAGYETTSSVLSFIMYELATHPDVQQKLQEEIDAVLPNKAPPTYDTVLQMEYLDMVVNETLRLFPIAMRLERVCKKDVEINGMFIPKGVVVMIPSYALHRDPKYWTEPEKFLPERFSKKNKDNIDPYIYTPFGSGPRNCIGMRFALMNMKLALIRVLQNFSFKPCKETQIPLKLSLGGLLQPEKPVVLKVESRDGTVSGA
T4 sequence (P11712 whole entry): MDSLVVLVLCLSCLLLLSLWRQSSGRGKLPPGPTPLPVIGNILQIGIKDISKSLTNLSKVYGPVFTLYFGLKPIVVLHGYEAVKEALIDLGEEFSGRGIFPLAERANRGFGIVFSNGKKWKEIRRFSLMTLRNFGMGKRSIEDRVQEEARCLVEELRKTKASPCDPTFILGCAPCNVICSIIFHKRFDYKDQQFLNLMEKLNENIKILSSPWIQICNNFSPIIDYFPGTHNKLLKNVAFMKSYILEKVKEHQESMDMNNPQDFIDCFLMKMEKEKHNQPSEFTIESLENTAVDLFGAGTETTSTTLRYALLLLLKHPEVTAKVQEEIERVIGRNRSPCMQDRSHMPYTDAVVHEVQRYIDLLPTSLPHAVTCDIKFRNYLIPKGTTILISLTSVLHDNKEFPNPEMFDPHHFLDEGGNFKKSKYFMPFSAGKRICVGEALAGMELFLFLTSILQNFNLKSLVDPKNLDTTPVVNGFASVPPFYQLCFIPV
Sequence of hERG (Q12809 whole entry): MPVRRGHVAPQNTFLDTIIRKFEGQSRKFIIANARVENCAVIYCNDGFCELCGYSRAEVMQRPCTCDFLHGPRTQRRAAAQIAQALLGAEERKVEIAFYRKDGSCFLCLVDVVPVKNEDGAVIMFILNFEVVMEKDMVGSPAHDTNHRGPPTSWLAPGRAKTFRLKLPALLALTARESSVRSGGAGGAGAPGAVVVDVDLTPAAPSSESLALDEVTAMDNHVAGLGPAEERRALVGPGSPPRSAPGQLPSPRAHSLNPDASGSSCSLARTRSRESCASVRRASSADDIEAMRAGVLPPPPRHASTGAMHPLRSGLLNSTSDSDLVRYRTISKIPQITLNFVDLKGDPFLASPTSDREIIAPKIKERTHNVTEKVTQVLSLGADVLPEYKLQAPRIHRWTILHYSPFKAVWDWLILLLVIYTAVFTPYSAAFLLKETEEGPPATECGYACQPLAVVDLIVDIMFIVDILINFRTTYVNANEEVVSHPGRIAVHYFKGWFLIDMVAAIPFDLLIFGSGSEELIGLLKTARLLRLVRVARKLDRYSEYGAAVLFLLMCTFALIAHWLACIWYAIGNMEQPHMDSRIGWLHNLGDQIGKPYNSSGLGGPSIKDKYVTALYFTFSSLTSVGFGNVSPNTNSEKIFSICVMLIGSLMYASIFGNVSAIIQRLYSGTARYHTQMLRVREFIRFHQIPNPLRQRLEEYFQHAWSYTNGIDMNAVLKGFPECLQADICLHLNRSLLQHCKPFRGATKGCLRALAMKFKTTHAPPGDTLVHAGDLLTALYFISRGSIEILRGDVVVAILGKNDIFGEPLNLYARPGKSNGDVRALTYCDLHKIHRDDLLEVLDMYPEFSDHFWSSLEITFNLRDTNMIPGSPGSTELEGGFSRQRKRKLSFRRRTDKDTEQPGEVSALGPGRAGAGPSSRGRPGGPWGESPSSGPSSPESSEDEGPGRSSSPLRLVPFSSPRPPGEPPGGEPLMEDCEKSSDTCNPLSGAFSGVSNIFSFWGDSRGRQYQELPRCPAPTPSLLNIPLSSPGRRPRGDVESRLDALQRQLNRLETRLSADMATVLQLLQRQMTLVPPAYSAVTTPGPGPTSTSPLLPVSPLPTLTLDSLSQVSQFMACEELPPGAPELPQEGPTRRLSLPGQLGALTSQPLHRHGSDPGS

IC50 [2]: 2.27 µM
Compound: O=C(Nc1ccc(N2CCN(c3ncccc3Cl)CC2)nc1)c1oc(N2CCCCC2)nc1C(F)(F)F

IC50 [3]: > 20 µM | IC50 [4]: > 20 µM | fraction unbound [5]: 0.004 | IC50 [6]: > 20 µM | IC50 [7]: > 20 µM | AUC [8]: 69 µM·h | IC50 [9]: > 20 µM | IC50 [10]: > 20 µM | IC50 [2]: 1.2 µM | solubility [12]: 100 µM (≈ 51.1 µg/mL) | hepatocyte CLint [13]: 24.2 µL/min/1e6 cells
Compound: CC(C)OC(=O)N1CCN(c2ccc(NC(=O)c3oc(N4CCCCC4)nc3C(F)(F)F)cn2)CC1
Activity [1]: -12% | inhibition at 10 µM [11]: 40%

IC50 [2]: 0.134 µM
Compound: O=C(Nc1ccc(N2CCCN(C(=O)Nc3ccccc3Cl)CC2)nc1)c1oc(N2CCCCC2)nc1C(F)(F)F

Second part, the compound before the results:

Compound: O=C(Nc1ccc(N2CCN(C(=O)OC3CCCC3)CC2)nc1)c1oc(N2CCCCC2)nc1C(F)(F)F
Activity [1]: -27%

Compound: O=C(Nc1ccc(N2CCN(C(=O)Oc3ccccc3Cl)CC2)nc1)c1oc(N2CCCCC2)nc1C(F)(F)F
IC50 [2]: 1.39 µM

Compound: COCCN(C)c1ccc(NC(=O)c2oc(-c3ccccc3)nc2C(F)(F)F)cn1
AUC [8]: 12.7 µM·h | IC50 [2]: 2.85 µM

Compound: O=C(Nc1ccc(N2CCN(C(=O)Nc3ccccc3Cl)CC2)nc1)c1oc(N2CCCCC2)nc1C(F)(F)F
IC50 [3]: > 20 µM | IC50 [4]: > 20 µM | fraction unbound [5]: 0.001 | IC50 [6]: > 20 µM | IC50 [7]: 9.7 µM | AUC [8]: 25 µM·h | Activity [1]: -63% | IC50 [9]: 5 µM | IC50 [10]: 6.4 µM | Activity [14]: -28% | IC50 [2]: 0.026 µM | solubility [12]: 10 µM (≈ 5.78 µg/mL) | hepatocyte CLint [13]: 16.9 µL/min/1e6 cells
